167 variants from the RNAGym collection of RNA variant scans (doi:10.1126/science.aae0568) can be followed below.

To fix the notation:
B1: tRNA (parent)
chain: GUUCCGUUGGCGUAAUGGUAACGCGUCUCCCUCCUAAGGAGAAGACUGCGGGUUCGAGUCCCGUACGGAACG

Fewer inactive variants are shown than the library holds.

Variants of B1 are the subject of this data set. As to the kind of experiment: yeast fitness relative to wild type (ratio to wild type); higher = fitter; tRNA-Arg(CCU), competitive growth, 37 C, YPD. In a few lines:
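Genotype frequency changes were the basis for Darwinian fitness relative to wild type. The frequencies came from 100-nucleotide paired-end sequencing of gene amplicons from the start population and each end population of pooled yeast strains with tRNA-Arg(CCU) gene variants at the native locus. Competition ran in YPD at 37°C for 24 hours in six replicates, genotypes needed ≥ 100 starting reads, and estimates < 0.5 were set to 0.5.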
Turning to C11G U13G C30U U32A A37G A40U A57U, the yeast fitness is at most 0.5.
Regarding C11G C31G C55G C60A, the yeast fitness was at most 0.5.
On to C11G C49A A57U U64A G67U, for which the yeast fitness was at most 0.5.
C11G G18C U26C C31G C46U C55U: the yeast fitness was at most 0.5.
As for C11G C24G C62U, the yeast fitness was determined as 0.528.
As for C11G G12C C60G, the yeast fitness is at most 0.5.
Consider C11G C29A U35C A43C, for which the yeast fitness is at most 0.5.
For the variant C11G C24U C62U G68C, the yeast fitness is at most 0.5.
As to C11G U28A G39A G48A G67A, the yeast fitness is at most 0.5.
Regarding C11U A14C A37C, the yeast fitness was 0.544.
The same measure for C11G G12A C27G: 0.669; for C11G C27U A36U G48C C49U: 0.717.
Consider C11G U13C A37U, for which the yeast fitness was at most 0.5.
For C11G G23C A36G A37G, the yeast fitness was 0.774.
For C11U A15U G52A C61G, the yeast fitness was at most 0.5.
The same measure for C11U A20U A36G C55G: at most 0.5; for C11G C30U A37C C55G A65G: at most 0.5; for C11G U16A U28C C29U G39A U59G G67U: at most 0.5.
Consider C11G C34U C66U, for which the yeast fitness is at most 0.5.
As for C11G A65C C66G, the yeast fitness was at most 0.5.
Regarding C11U A15U U26C C49A, the yeast fitness was at most 0.5.
As to C11G A40U A45U A69U, the yeast fitness is at most 0.5.
C11U A20C C29G A42G G56C G58A: the yeast fitness was at most 0.5.
C11G A70C: the yeast fitness was 0.776.
For the variant C11G G23C C49A C66G, the yeast fitness is at most 0.5.
C11G A40C C46U C60A: the yeast fitness is at most 0.5.
In the case of C11G A36G G52A, the yeast fitness is at most 0.5.
Take C11G C33G A37U A45U: the yeast fitness is 0.64.
The same measure for C11G C24G G51C: 0.611; for C11G C29A C61U: 0.504.
In the case of C11G C60G, the yeast fitness amounted to 0.713.
With C11G A36C G68C, the yeast fitness is at most 0.5.
Consider C11G G52C U54C A57U, for which the yeast fitness is at most 0.5.
In the case of C11U A15G C27G G56C, the yeast fitness was at most 0.5.
For C11G A21G A40G G58A C62G, the yeast fitness is at most 0.5.
As to C11G U19A C34G C49G, the yeast fitness was at most 0.5.
C11G G39A: the yeast fitness turned out to be 0.63.
Regarding C11G C46G A57U, the yeast fitness amounted to 0.624.
Regarding C11G G48C G51C U53C A57U C66U, the yeast fitness was at most 0.5.
Regarding C11U A21G C62U, the yeast fitness amounted to 0.648.
The same measure for C11G A36C G56A A70U: at most 0.5; for C11G U26A U53A: at most 0.5; for C11G C24G G67C: 0.566.
Consider C11G A21G G51C, for which the yeast fitness came out at 0.872.
The same measure for C11U A15C C30U A42C: at most 0.5.
Under C11G A40U C62A stands at most 0.5; under C11G G18A C24U G58A A70G, at most 0.5; under C11G C24U C34A A37C C55G, 0.526.
For the variant C11U A15G A69C, the yeast fitness came out at 0.75.
As for C11G A36C, the yeast fitness was at most 0.5.
C11G U19A C22G G68C: the yeast fitness was at most 0.5.
For C11G C24U U28C G51A, the yeast fitness is at most 0.5.
For the variant C11G U28A G68A, the yeast fitness was at most 0.5.
Under C11G C27G A70G stands at most 0.5.
On to C11G U16A G23C C30U C34U A69U, for which the yeast fitness is 0.844.
Take C11G C62G: the yeast fitness was determined as 0.642.
With C11U A15G U32A C49A G56C, the yeast fitness was at most 0.5.
The same measure for C11G C27A A57C C62U: at most 0.5; for C11G G25A A37U: 0.573.
Turning to C11G C29U C46G, the yeast fitness is at most 0.5.
As to C11G C33U G68C, the yeast fitness was at most 0.5.
In the case of C11G U19C C27G U28G, the yeast fitness is at most 0.5.
The same measure for C11G C27G G67A: at most 0.5; for C11G C62A A70C: 0.563; for C11U A14U U28A C33U: 0.535.
The same measure for C11U A14C: 0.745; for C11U A14G: 0.865; for C11G C27U C60A: 0.535.
As to C11G A36C G52C G56A, the yeast fitness was at most 0.5.
The same measure for C11G G38C C49A: 0.583.
The same measure for C11G G48C: 0.687.
Consider C11G A37G G38A A45U A70G, for which the yeast fitness is at most 0.5.
As to C11G G18C U26C C31G C46U C60G C61G A65C, the yeast fitness worked out at 0.61.
C11G C31A: the yeast fitness stood at 0.508.
Take C11G C31G: the yeast fitness was 0.555.
In the case of C11G C34G G48A, the yeast fitness was at most 0.5.
On to C11G U13G A20C C27G C29A, for which the yeast fitness was at most 0.5.
Consider C11G U59A, for which the yeast fitness stood at 0.641.
Turning to C11G U28C C60A G67A, the yeast fitness came to 0.567.
On to C11G C31A G39A G48A A57G A65G, for which the yeast fitness was at most 0.5.
Under C11G C55G G63C G67C stands 0.557.
As for C11G G25A C29U C34U, the yeast fitness was at most 0.5.
Turning to C11U A15C A21U C24A C33A C66A, the yeast fitness is at most 0.5.
Under C11U A15G C27G stands 0.544; under C11U A15U C22U, 0.507.
In the case of C11G U26C A45C A57C U59G, the yeast fitness is at most 0.5.
Under C11G C31U C46G G63A stands at most 0.5; under C11G G25A A36U, 0.615.
Under C11G C30U A37U stands at most 0.5; under C11G A21U C24U C66U, 0.631.
The same measure for C11G C27U A43C A65U: at most 0.5; for C11G A37C A42U: at most 0.5; for C11U A15U C27G A40C: at most 0.5.
With C11U A14G G51C A69U, the yeast fitness was at most 0.5.
For the variant C11G C29U C34U C62A U64C C66U, the yeast fitness was at most 0.5.
C11G G17A C24U C29G: the yeast fitness was 0.6.
C11G C22G C33G: the yeast fitness is 0.59.
Under C11G C27A C31A stands at most 0.5.
In the case of C11G A36U A42G A43C, the yeast fitness was determined as 0.527.
For C11G G25A C34G, the yeast fitness is at most 0.5.
The same measure for C11G G12A C61G G68A: 0.556; for C11G A36C C46G C60G: 0.68.
As for C11G U26A C30U G48A U54A C55G A65U, the yeast fitness was found to be 0.664.
Under C11U A15C G56A stands 0.57.
On to C11G C24U A42C A65C, for which the yeast fitness is at most 0.5.
For the variant C11G C46U, the yeast fitness is 0.752.
As to C11G G12C U54A C60A A69C, the yeast fitness was 0.557.
With C11U A15G C46U, the yeast fitness came out at 0.961.
C11G A36C C46U: the yeast fitness was at most 0.5.
For the variant C11G C29G C33U C46A C49G G68C, the yeast fitness was at most 0.5.
With C11G U13G C62G, the yeast fitness was at most 0.5.
For the variant C11G U47A G68C, the yeast fitness is at most 0.5.
As for C11G U16C A21U C30G G50C, the yeast fitness is at most 0.5.
For the variant C11U A15U G51A G56C, the yeast fitness is at most 0.5.
The same measure for C11U A20U C24U C29A: at most 0.5; for C11U A15G C27G A45U: at most 0.5.
For the variant C11G C62U G63A, the yeast fitness is at most 0.5.
Regarding C11G G18A G23A, the yeast fitness is at most 0.5.
As to C11G G12C A40G U47C G50C, the yeast fitness was 0.897.
Turning to C11G C30U A37C C46U A57C, the yeast fitness was at most 0.5.
The same measure for C11G U13A U16G U26A A65G: at most 0.5; for C11G G18U C22U G39C C49G A57U A69U: at most 0.5; for C11G G23C C49U G56A G63A: at most 0.5.
For the variant C11G C30A C31G G50A, the yeast fitness was at most 0.5.
C11U A21G: the yeast fitness is 0.922.
For C11G U32A C46U, the yeast fitness was 0.598.
As to C11G U16A U26A C34U C55G, the yeast fitness is at most 0.5.
In the case of C11G G50C, the yeast fitness was found to be 0.597.
On to C11G G50A, for which the yeast fitness turned out to be 0.716.
Under C11U A15U G38A stands at most 0.5.
Under C11G C31G A42U A65C stands 0.602; under C11G A21G C34G A40C, at most 0.5.
On to C11G C34U U35A C55U, for which the yeast fitness amounted to 0.59.
The same measure for C11G A21G C31G A65U: 0.561; for C11G U16G G38C G68A: at most 0.5.
Consider C11G C30G A65C, for which the yeast fitness was at most 0.5.
In the case of C11G A36C G38U G56A, the yeast fitness is at most 0.5.
Take C11G C34U G41A: the yeast fitness worked out at 0.544.
With C11G C29G U35C A45U, the yeast fitness was at most 0.5.
Take C11G A42U C49U C62U: the yeast fitness is at most 0.5.
C11G A36C G56A A69U: the yeast fitness was at most 0.5.
As to C11G A21U U26C, the yeast fitness is at most 0.5.
Turning to C11U A14G C27G C31U G68C, the yeast fitness was at most 0.5.
On to C11U A15U C33A, for which the yeast fitness was at most 0.5.
Turning to C11G U13G G23C C34U U59C C66U, the yeast fitness is at most 0.5.
As for C11U A20G U59A, the yeast fitness was 0.514.
The same measure for C11G G39C U47C C60A C61G A69U: 0.528; for C11G C34A A36U G48A G52C C60A: 0.646; for C11G G25A U32C G50A G51U U59A U64A: 0.628.
As to C11G C29U U35C C66A, the yeast fitness is at most 0.5.
For C11G G41A A69U, the yeast fitness was at most 0.5.
C11U A14G U35C C60G: the yeast fitness was at most 0.5.
Under C11U A21C A43G stands at most 0.5.
For the variant C11U A15C C27A G39C, the yeast fitness was at most 0.5.
With C11G U35A C66G, the yeast fitness was at most 0.5.
On to C11U A21G A70C, for which the yeast fitness was found to be 0.818.
Regarding C11G G23C, the yeast fitness is 1.07.
C11G U16C C24U U28C: the yeast fitness was at most 0.5.
For the variant C11G C29G C49U G63A, the yeast fitness is at most 0.5.
As to C11G U16A G23C C30U C34U G67U, the yeast fitness was 0.537.
Take C11G C29U C61A: the yeast fitness is at most 0.5.
As to C11G U16A C24U, the yeast fitness is at most 0.5.
With C11G U13G C33G G41A G63A A69C, the yeast fitness was at most 0.5.
For C11G G18C C49A A70C, the yeast fitness is at most 0.5.
C11G C29A C60U U64A: the yeast fitness is at most 0.5.
In the case of C11G C30G C33A C66U, the yeast fitness was at most 0.5.
The same measure for C11G G51C: 0.58.
